Reference: ChEMBL document CHEMBL3817826, “H2S-Donating Doxorubicins May Overcome Cardiotoxicity and Multidrug Resistance” (J Med Chem, 2016)
Calls of active or inactive are those of the source. The calls are words filed in the database; no cut-off is given here.

Columns and labels:
[1] = tested on: H9c2; test: Cytotoxicity in rat H9c2 cells at 5 uM incubated for 24 hrs by LDH release-based spectrofluorimetrical analysis relative to control; format: cell-based; conditions: h9c2, 24 h
In short: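 Cells exposed 24 h to 5 μM drug in DMEM with 10% FBS at 37 °C, 5% CO2. Medium spun 12,000 × g 5 min. Cells sonicated in 82.3 mM triethanolamine phosphate-HCl pH 7.6. LDH in medium and lysate followed 6 min at 340 nm. Extracellular LDH reported as % of total dish activity, duplicate, n = 3, mean ± SD.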

[2] = Half life of compound assessed as human serum esterase-mediated degradation at 100 uM by RP-HPLC analysis; format: ADME
In short: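 10 mM DMSO stock added to human serum pre-warmed to 37 °C, giving 100 μM final. Samples taken over time and deproteinized with equal volume acetonitrile/0.1% HCOOH, then spun 2150 g 10 min and filtered. Analysed by RP-HPLC against 1–200 μM calibration. t1/2 from one-phase exponential decay fit, at least triplicate.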

[3] = tested on: U2OS; test: Induction of intracellular ROS accumulation in human U2OS cells at 5 uM incubated for 24 hrs by DCFDA-AM probe-based fluorimetrical analysis relative to control; format: functional, cell-based
In short: (§1)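 After 24 h at 5 μM, 1×10^6 cells in 0.5 mL PBS were loaded with 5 μM DCFDA-AM for 30 min at 37 °C, spun and resuspended. Fluorescence read at ex 492/em 517 nm, expressed as nmol ROS/mg cell protein. Duplicate, n = 3, mean ± SD.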

[4] = tested on: H9c2; test: Cytotoxicity in rat H9c2 cells assessed as intracellular ROS accumulation at 5 uM incubated for 24 hrs by DCFDA-AM probe-based fluorimetrical analysis relative to control; format: cell-based; conditions: h9c2, 24 h; in short: as §1
[5] = Stability of compound in pre-heated IMDM at 200 uM at 37 degC by RP-HPLC analysis; format: physicochemical
In short: (§2)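 10 mM DMSO stock diluted into medium pre-warmed to 37 °C, giving 200 μM final, then incubated at 37 °C. Aliquots diluted 1:1 with acetonitrile/0.1% HCOOH, filtered and run on RP-HPLC, quantified against 1–200 μM standards. t1/2 from one-phase exponential decay fit, at least triplicate.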

[6] = target: DNA topoisomerase 2-alpha (Homo sapiens) (UniProt P11388); test: Inhibition of human topoisomerase 2-mediated DNA cleavage at 5 uM using supercoiled pHOT1 plasmid as substrate by agarose gel electrophoresis
[7] = Induction of H2S release from compound in IMDM at 100 uM incubated for 1 to 24 hrs using DNS-Az by fluorimetric assay-based HPLC analysis; format: physicochemical
In short: (§3)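 Compound at 200 μM initial (half concentration for two low-solubility compounds) in medium or human serum at 37 °C with dansyl azide. Sampled at 1, 4 and 24 h, diluted with CH3CN, spun and filtered. Isocratic RP-HPLC with fluorescence ex 340/em 535 nm. Dansyl amide peak quantified against NaHS calibration as H2S index. At least triplicate.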

[8] = Induction of H2S release from compound in DMEM at 100 uM incubated for 1 to 24 hrs using DNS-Az by fluorimetric assay-based HPLC analysis; format: physicochemical; in short: as §3
[9] = tested on: H9c2; test: Cytotoxicity in rat H9c2 cells assessed as intracellular ROS accumulation at 5 uM incubated for 24 hrs in presence of hydroxocobalamin by DCFDA-AM probe-based fluorimetrical analysis relative to control; format: cell-based; conditions: h9c2, 24 h
In short: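 H9c2 cells held 24 h with 5 μM drug plus 100 μM hydroxocobalamin, then loaded with 5 μM DCFDA-AM for 30 min at 37 °C. Fluorescence read at 492/517 nm, expressed as nmol ROS/mg protein. Duplicate, n = 3.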

[10] = tested on: H9c2; test: Drug uptake in rat H9c2 cells at 5 uM incubated for 24 hrs by fluorimetrical analysis; format: ADME, cell-based; conditions: h9c2, 24 h
In short: (§4)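 Intracellular drug measured after 24 h exposure to 5 μM. Cell lysates read fluorimetrically at ex 475/em 553 nm with cell-free blank subtracted. Converted by calibration curve to nmol drug/mg cell protein. Duplicate, n = 3, mean ± SD.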

[11] = tested on: Serum; test: Induction of H2S release from compound in human serum at 100 uM incubated for 1 to 24 hrs using DNS-Az by fluorimetric assay-based HPLC analysis; format: functional; in short: as §3
[12] = tested on: H9c2; test: Cytotoxicity in rat H9c2 cells at 5 uM incubated for 24 hrs in presence of NAC by LDH release-based spectrofluorimetrical analysis relative to control; format: cell-based; conditions: h9c2, 24 h
[13] = Half life of compound in pre-heated DMEM at 200 uM at 37 degC by RP-HPLC analysis; format: physicochemical; in short: as §2
[14] = Drug uptake in human U2OS/DX580 cells at 5 uM incubated for 24 hrs by fluorimetrical analysis; format: ADME, cell-based; in short: as §4
[15] = Drug uptake in human U2OS/DX30 cells at 5 uM incubated for 24 hrs by fluorimetrical analysis; format: ADME, cell-based; in short: as §4
[16] = Drug uptake in human U2OS/DX100 cells at 5 uM incubated for 24 hrs by fluorimetrical analysis; format: ADME, cell-based; in short: as §4
[17] = tested on: U2OS; test: Drug uptake in human U2OS cells at 5 uM incubated for 24 hrs by fluorimetrical analysis; format: ADME, cell-based; in short: as §4
[18] = tested on: U2OS; test: Induction of intracellular ROS accumulation in human U2OS/DX100 cells at 5 uM incubated for 24 hrs by DCFDA-AM probe-based fluorimetrical analysis relative to control; format: functional, cell-based; in short: as §1
[19] = tested on: U2OS; test: Increase in intracellular ROS accumulation in human U2OS/DX30 cells at 5 uM incubated for 24 hrs in presence of hydroxocobalamin by DCFDA-AM probe-based fluorimetrical analysis relative to control; format: functional, cell-based
In short: (§5)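 Cells grown in DMEM with 10% FBS at 37 °C, 5% CO2, resistant variants selected in 30, 100 or 580 ng/mL doxorubicin; treated 24 h with 5 μM drug plus 100 μM hydroxocobalamin. 1×10^6 cells loaded 30 min at 37 °C with 5 μM DCFDA-AM in PBS; fluorescence at ex 492/em 517 nm, expressed as nmol ROS/mg protein; duplicates, n = 3.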

[20] = tested on: U2OS; test: Increase in intracellular ROS accumulation in human U2OS cells at 5 uM incubated for 24 hrs in presence of hydroxocobalamin by DCFDA-AM probe-based fluorimetrical analysis relative to control; format: functional, cell-based; in short: as §5
[21] = tested on: U2OS; test: Activity at PgP in human […] cells assessed as Vmax measured per mg of protein incubated for 20 mins by fluorimetrical analysis; format: cell-based
In short: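 U-2OS/DX580 cells exposed 20 min to 0-50 μM drug, washed, intracellular doxorubicin read fluorimetrically; parallel dishes left a further 10 min at 37 °C before reading. Efflux rate (difference, nmol extruded/min/mg cell protein) plotted against initial concentration; Vmax and Km fitted. Means ± SD, n = 3.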

[22] = tested on: U2OS; test: Induction of intracellular ROS accumulation in human U2OS/DX30 cells at 5 uM incubated for 24 hrs by DCFDA-AM probe-based fluorimetrical analysis relative to control; format: functional, cell-based; in short: as §1
[23] = tested on: U2OS; test: Increase in intracellular ROS accumulation in human U2OS/DX100 cells at 5 uM incubated for 24 hrs in presence of hydroxocobalamin by DCFDA-AM probe-based fluorimetrical analysis relative to control; format: functional, cell-based; in short: as §5
[24] = tested on: U2OS; test: Induction of intracellular ROS accumulation in human U2OS/DX580 cells at 5 uM incubated for 24 hrs by DCFDA-AM probe-based fluorimetrical analysis relative to control; format: functional, cell-based; in short: as §1
[25] = tested on: U2OS; test: Increase in intracellular ROS accumulation in human U2OS/DX580 cells at 5 uM incubated for 24 hrs in presence of hydroxocobalamin by DCFDA-AM probe-based fluorimetrical analysis relative to control; format: functional, cell-based; in short: as §5

Chain of DNA topoisomerase 2-alpha (Homo sapiens) (P11388 whole entry): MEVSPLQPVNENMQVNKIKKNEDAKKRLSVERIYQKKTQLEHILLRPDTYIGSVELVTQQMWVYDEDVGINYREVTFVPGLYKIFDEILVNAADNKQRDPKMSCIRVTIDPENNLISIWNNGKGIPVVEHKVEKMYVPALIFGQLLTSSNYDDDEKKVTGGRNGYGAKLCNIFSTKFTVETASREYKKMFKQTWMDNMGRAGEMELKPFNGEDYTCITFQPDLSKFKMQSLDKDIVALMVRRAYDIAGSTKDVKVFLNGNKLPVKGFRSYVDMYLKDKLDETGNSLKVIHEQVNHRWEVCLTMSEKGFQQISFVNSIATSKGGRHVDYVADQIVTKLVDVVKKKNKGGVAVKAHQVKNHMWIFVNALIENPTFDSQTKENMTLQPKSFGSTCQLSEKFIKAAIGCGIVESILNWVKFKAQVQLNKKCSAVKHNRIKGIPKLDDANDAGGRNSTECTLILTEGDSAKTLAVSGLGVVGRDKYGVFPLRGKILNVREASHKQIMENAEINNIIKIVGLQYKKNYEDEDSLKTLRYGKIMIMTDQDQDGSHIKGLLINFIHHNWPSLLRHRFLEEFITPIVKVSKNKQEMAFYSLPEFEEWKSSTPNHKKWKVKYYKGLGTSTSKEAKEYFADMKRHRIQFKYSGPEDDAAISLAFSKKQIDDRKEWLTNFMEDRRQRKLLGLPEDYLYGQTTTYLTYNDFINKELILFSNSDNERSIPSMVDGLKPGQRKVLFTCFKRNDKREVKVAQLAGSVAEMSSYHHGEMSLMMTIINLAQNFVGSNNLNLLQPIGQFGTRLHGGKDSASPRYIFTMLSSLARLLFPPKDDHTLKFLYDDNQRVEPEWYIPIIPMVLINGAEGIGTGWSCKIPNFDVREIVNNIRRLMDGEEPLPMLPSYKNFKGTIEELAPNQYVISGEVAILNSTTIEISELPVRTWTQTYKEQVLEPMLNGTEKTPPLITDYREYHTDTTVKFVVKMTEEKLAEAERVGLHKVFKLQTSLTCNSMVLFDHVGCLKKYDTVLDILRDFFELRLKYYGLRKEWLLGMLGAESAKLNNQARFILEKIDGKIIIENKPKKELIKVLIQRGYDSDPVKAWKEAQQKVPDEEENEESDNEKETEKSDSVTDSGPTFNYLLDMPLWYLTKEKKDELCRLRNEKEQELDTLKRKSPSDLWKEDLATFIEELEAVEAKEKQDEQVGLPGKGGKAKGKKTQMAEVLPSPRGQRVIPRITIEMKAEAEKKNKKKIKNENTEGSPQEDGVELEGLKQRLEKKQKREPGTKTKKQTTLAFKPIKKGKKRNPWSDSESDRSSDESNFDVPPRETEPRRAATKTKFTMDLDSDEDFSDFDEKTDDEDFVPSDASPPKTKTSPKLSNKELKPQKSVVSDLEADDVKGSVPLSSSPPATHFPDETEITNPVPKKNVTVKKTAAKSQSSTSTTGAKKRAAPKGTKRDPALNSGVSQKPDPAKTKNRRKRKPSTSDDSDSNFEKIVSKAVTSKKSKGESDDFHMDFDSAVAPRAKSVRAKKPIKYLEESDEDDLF

SMILES	Activity [1]	half-life at 100 µM [2] [h]	Activity [3]	Activity [4]	Stability [5]	inhibition [6]	Activity [7]	Activity [8]	Activity [9]	Drug uptake [10]	Activity [11]	Activity [12]	half-life at 200 µM [13] [h]	Drug uptake [14]	Drug uptake [15]	Drug uptake [16]	Drug uptake [17]	further results
C=CCSSCCC(=O)OCC	Toxic																	
COc1cccc2c1C(=O)c1c(O)c3c(c(O)c1C2=O)C[C@@](O)(C(=O)COC(=O)c1csc(=S)s1)C[C@@H]3O[C@H]1C[C@H](N)[C@H](O)[C@H](C)O1.Cl	Non-toxic	0.283	inactive	Non-toxic	Unstable	inactive	Not Active	Not Active	Toxic	Active	Active	Non-toxic	0.283					
COc1cccc2c1C(=O)c1c(O)c3c(c(O)c1C2=O)C[C@@](O)(C(=O)COC(=O)COc1ccc(-c2cc(=S)ss2)cc1)C[C@@H]3O[C@H]1C[C@H](N)[C@H](O)[C@H](C)O1.Cl	Non-toxic	0.05	inactive	Non-toxic	Unstable	inactive	Not Active	Not Active	Toxic	Active	Active	Non-toxic	0.267					
COC(=O)c1ccc(C(N)=S)cc1	Toxic																	
C=CCSSCCC(=O)OCC(=O)[C@]1(O)Cc2c(O)c3c(c(O)c2[C@@H](O[C@H]2C[C@H](N)[C@H](O)[C@H](C)O2)C1)C(=O)c1c(OC)cccc1C3=O.Cl	Toxic	3.8	inactive	Non-toxic	Stable	inactive	Not Active	Not Active	Toxic	Active	Active		5.6	Active	Active	Active	Active	
C=CCSCC(NC(C)=O)C(=O)OCC(=O)[C@]1(O)Cc2c(O)c3c(c(O)c2[C@@H](O[C@H]2C[C@H](N)[C@H](O)[C@H](C)O2)C1)C(=O)c1c(OC)cccc1C3=O.Cl (some centres not stated)	Non-toxic	0.183	inactive	Non-toxic	Unstable	inactive	Not Active	Not Active	Toxic	Active	inactive	Non-toxic	< 0.0167					
COc1cccc2c1C(=O)c1c(O)c3c(c(O)c1C2=O)C[C@@](O)(C(=O)COC(=O)c1ccc(-c2ssc(=S)c2-c2ccccc2)cc1)C[C@@H]3O[C@H]1C[C@H](N)[C@H](O)[C@H](C)O1.Cl	Non-toxic	2.8	inactive	Non-toxic	Stable	inactive	Not Active	Not Active	Toxic	Active	Active	Non-toxic	> 24	Active	Active	Active	Active	Activity [18]: inactive; Activity [19]: Active; Activity [20]: Active; Vmax [21]: 10.2 nmol/min/mg; Activity [22]: inactive; Activity [23]: Active; Activity [24]: inactive; Activity [25]: Active
COc1cccc2c1C(=O)c1c(O)c3c(c(O)c1C2=O)C[C@@](O)(C(=O)COC(=O)c1ccc(C(N)=S)cc1)C[C@@H]3O[C@H]1C[C@H](N)[C@H](O)[C@H](C)O1.Cl	Toxic	0.633	inactive	Non-toxic	Stable	inactive	Not Active	Not Active	Toxic	Active	Active		3.4	Active	Active	Active	Active	
COc1cccc2c1C(=O)c1c(O)c3c(c(O)c1C2=O)C[C@@](O)(C(=O)COC(=O)c1ccc(-c2cssc2=S)cc1)C[C@@H]3O[C@H]1C[C@H](N)[C@H](O)[C@H](C)O1.Cl	Non-toxic	4.6	inactive	Non-toxic	Stable	inactive	Active	Active	Toxic	Active	Active	Non-toxic	21.5	Active	Active	Active	Active	Activity [18]: inactive; Activity [19]: Active; Activity [20]: Active; Activity [22]: inactive; Activity [23]: Active; Activity [24]: inactive; Activity [25]: Active
